Article PMC9880397 (Heliyon, 2023)

Key:
Assay type in all cases: cell-based
[1] = test system: MCF-7 human breast cancer cells; test: SRB cytotoxicity assay, MCF-7 cells; conditions: for IC50: MCF7, 48 h, read-out: IC50 against MCF-7 cells
Method in brief: (§1)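 Cells from ATCC, seeded at about […] in fresh medium at 37 ᵒC and <5% CO2. After 24 h, a DMSO series of test compound (up to 100 μg/mL) was added, then incubated 48 h. Read-out was A570, with DMSO control set as 100% viability.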

[2] = test system: HEPG-2 (Liver) human cancer cells; test: SRB cytotoxicity assay, HEPG-2 cells
Method in brief: as §1

[3] = test system: A-549 (Lung) human cancer cells; test: SRB cytotoxicity assay, A-549 cells; conditions: A549, read-out: % Viability of cancer cells A-549
Method in brief: as §1

[4] = test system: HCT-116 (Colon) human cancer cells; test: SRB cytotoxicity assay, HCT-116 cells; conditions: HCT-116, read-out: % Viability of cancer cells HCT-116
Method in brief: as §1

[5] = HepG2, read-out: % Viability of cancer cells HEPG-2
[6] = MCF7, read-out: % Viability of cancer cells MCF-7

## COc1ccc(OC)c(NC(=S)NN=Cc2ccccn2)c1 [HL^2, 4-(2,5-Dimethoxyphenyl)-1-((pyridin-2-yl)methylene)thiosemicarbazide]
[1]
  IC50: 145 µM

## O=[N+]([O-])c1ccc(NC(=S)NN=Cc2ccccn2)cc1 [HL^1, 4-(4-Nitrophenyl)-1-((pyridin-2-yl)methylene)thiosemicarbazide]
[2]; HepG2, 48 h, read-out: IC50 against HEPG-2 cells
  IC50: 80 µM
[2]; [5]
  viability at 41.5 µM: 76%
  viability at 83 µM: 48%
  viability at 124.5 µM: 39.2%
  viability at 166 µM: 33.2%
[3]
  viability at 41.5 µM: 71.9%
  viability at 83 µM: 70.7%
  viability at 124.5 µM: 69.6%
  viability at 166 µM: 64.1%
[1]
  IC50: 52.4 µM
[1]; [6]
  viability at 41.5 µM: 60%
  viability at 83 µM: 26.4%
  viability at 124.5 µM: 23.2%
  viability at 166 µM: 9.6%
[4]
  viability at 41.5 µM: 80%
  viability at 83 µM: 76%
  viability at 124.5 µM: 63.6%
  viability at 166 µM: 60.4%

## COc1cccc2c1C(=O)c1c(O)c3c(c(O)c1C2=O)C[C@@](O)(C(=O)CO)C[C@@H]3O[C@H]1C[C@H](N)[C@H](O)[C@H](C)O1 [Doxorubicin, doxorubicin, reference compound]
[1]
  IC50: 9.66 µM
